{"source": "ChEMBL document CHEMBL1152662", "about": "“Synthesis and biological evaluation of novel 2-(substituted phenylaminocarbonylmethylthio)-6-(2,6-dichlorobenzyl)-pyrimidin-4(3H)-ones as potent HIV-1 NNRTIs” (Bioorg Med Chem, 2009)", "data": [{"test_system": "Human immunodeficiency virus 1", "assay": "Antiviral activity against HIV1 3B infected in human MT4 cells assessed as inhibition of virus-induced cytopathic effect after 5 days by MTT assay", "assay_type": "functional, organism-based", "details": "Human immunodeficiency virus 1, 3B, MT4, 120 h", "summary_of_the_method": "(§1)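 Compounds added at start in triplicate wells (stocks at 10× final) as serial fivefold dilutions; MT-4 cells at 6 × 10⁵ cells/mL infected with HIV-1 IIIB or HIV-2 ROD. Viability read by MTT 5 days post-infection at 540 and 690 nm, median OD of three wells. EC50 is the concentration giving 50% protection against virus-induced cytotoxicity.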", "units": {"EC50": "µM"}, "values": [{"smiles": "O=C(CSc1nc(Cc2c(Cl)cccc2Cl)cc(=O)[nH]1)Nc1ccc(Cl)c(Cl)c1", "EC50": "≥ 84.6"}, {"smiles": "COc1ccc(NC(=O)CSc2nc(Cc3c(Cl)cccc3Cl)cc(=O)[nH]2)cc1", "EC50": 0.92}, {"smiles": "Cc1c(Cc2c(Cl)cccc2Cl)nc(SCC(=O)Nc2ccc(Cl)c(Cl)c2)[nH]c1=O", "EC50": "≥ 2.82"}, {"smiles": "Cc1ccc(NC(=O)CSc2nc(Cc3c(Cl)cccc3Cl)cc(=O)[nH]2)cc1", "EC50": 0.88}, {"smiles": "Cc1c(Cc2c(Cl)cccc2Cl)nc(SCC(=O)Nc2ccc([N+](=O)[O-])cc2)[nH]c1=O", "EC50": 0.99}, {"smiles": "O=C(CSc1nc(Cc2c(Cl)cccc2Cl)cc(=O)[nH]1)Nc1ccc([N+](=O)[O-])cc1", "EC50": 2.07}, {"smiles": "Cc1c(Cc2c(Cl)cccc2Cl)nc(SCC(=O)Nc2ccc(Cl)cc2)[nH]c1=O", "EC50": 0.32}, {"smiles": "COc1ccc(NC(=O)CSc2nc(Cc3c(Cl)cccc3Cl)c(C)c(=O)[nH]2)cc1", "EC50": 2.74}, {"smiles": "Cc1c(Cc2c(Cl)cccc2Cl)nc(SCC(=O)Nc2ccc(F)c(Cl)c2)[nH]c1=O", "EC50": "≥ 41.1"}, {"smiles": "O=C(CSc1nc(Cc2c(Cl)cccc2Cl)cc(=O)[nH]1)Nc1ccc(Cl)cc1", "EC50": 0.95}, {"smiles": "Cc1c(Cc2c(Cl)cccc2Cl)nc(SCC(=O)Nc2ccc(Br)cc2)[nH]c1=O", "EC50": 0.18}, {"smiles": "O=C(CSc1nc(Cc2c(Cl)cccc2Cl)cc(=O)[nH]1)Nc1ccc(F)c(Cl)c1", "EC50": "> 264"}, {"smiles": "COc1ccc(NC(=O)CSc2nc(Cc3c(Cl)cccc3Cl)cc(=O)[nH]2)cc1OC", "EC50": 4.48}, {"smiles": "O=C(CSc1nc(Cc2c(Cl)cccc2Cl)cc(=O)[nH]1)Nc1ccc(Br)cc1", "EC50": 0.74}, {"smiles": "O=C(CSc1nc(Cc2c(Cl)cccc2Cl)cc(=O)[nH]1)Nc1ccc(F)c(F)c1", "EC50": "> 274"}, {"smiles": "Cc1c(Cc2c(Cl)cccc2Cl)nc(SCC(=O)Nc2ccc(F)c(F)c2)[nH]c1=O", "EC50": 0.69}, {"smiles": "COc1ccc(NC(=O)CSc2nc(Cc3c(Cl)cccc3Cl)c(C)c(=O)[nH]2)cc1OC", "EC50": 1.45}]}, {"test_system": "Human immunodeficiency virus 2", "assay": "Antiviral activity against HIV2 ROD infected in human MT4 cells assessed as inhibition of virus-induced cytopathic effect after 5 days by MTT assay", "assay_type": "functional, organism-based", "details": "Human immunodeficiency virus 2, ISOLATE ROD, MT4, 120 h", "summary_of_the_method": "as §1", "units": {"EC50": "µM"}, "values": [{"smiles": "O=C(CSc1nc(Cc2c(Cl)cccc2Cl)cc(=O)[nH]1)Nc1ccc(Cl)c(Cl)c1", "EC50": "> 19.6"}, {"smiles": "COc1ccc(NC(=O)CSc2nc(Cc3c(Cl)cccc3Cl)cc(=O)[nH]2)cc1", "EC50": "> 25.2"}, {"smiles": "Cc1c(Cc2c(Cl)cccc2Cl)nc(SCC(=O)Nc2ccc(Cl)c(Cl)c2)[nH]c1=O", "EC50": "> 248"}, {"smiles": "Cc1ccc(NC(=O)CSc2nc(Cc3c(Cl)cccc3Cl)cc(=O)[nH]2)cc1", "EC50": "> 47.4"}, {"smiles": "Cc1c(Cc2c(Cl)cccc2Cl)nc(SCC(=O)Nc2ccc([N+](=O)[O-])cc2)[nH]c1=O", "EC50": "≥ 45.8"}, {"smiles": "O=C(CSc1nc(Cc2c(Cl)cccc2Cl)cc(=O)[nH]1)Nc1ccc([N+](=O)[O-])cc1", "EC50": "> 269"}, {"smiles": "Cc1c(Cc2c(Cl)cccc2Cl)nc(SCC(=O)Nc2ccc(Cl)cc2)[nH]c1=O", "EC50": "> 267"}, {"smiles": "COc1ccc(NC(=O)CSc2nc(Cc3c(Cl)cccc3Cl)c(C)c(=O)[nH]2)cc1", "EC50": "> 10.8"}, {"smiles": "Cc1c(Cc2c(Cl)cccc2Cl)nc(SCC(=O)Nc2ccc(F)c(Cl)c2)[nH]c1=O", "EC50": "> 257"}, {"smiles": "O=C(CSc1nc(Cc2c(Cl)cccc2Cl)cc(=O)[nH]1)Nc1ccc(Cl)cc1", "EC50": "> 24.8"}, {"smiles": "Cc1c(Cc2c(Cl)cccc2Cl)nc(SCC(=O)Nc2ccc(Br)cc2)[nH]c1=O", "EC50": "> 244"}, {"smiles": "O=C(CSc1nc(Cc2c(Cl)cccc2Cl)cc(=O)[nH]1)Nc1ccc(F)c(Cl)c1", "EC50": "> 264"}, {"smiles": "COc1ccc(NC(=O)CSc2nc(Cc3c(Cl)cccc3Cl)cc(=O)[nH]2)cc1OC", "EC50": "> 166"}, {"smiles": "O=C(CSc1nc(Cc2c(Cl)cccc2Cl)cc(=O)[nH]1)Nc1ccc(Br)cc1", "EC50": "> 22.8"}, {"smiles": "O=C(CSc1nc(Cc2c(Cl)cccc2Cl)cc(=O)[nH]1)Nc1ccc(F)c(F)c1", "EC50": "> 274"}, {"smiles": "Cc1c(Cc2c(Cl)cccc2Cl)nc(SCC(=O)Nc2ccc(F)c(F)c2)[nH]c1=O", "EC50": "> 266"}, {"smiles": "COc1ccc(NC(=O)CSc2nc(Cc3c(Cl)cccc3Cl)c(C)c(=O)[nH]2)cc1OC", "EC50": "> 253"}]}, {"test_system": "not listed separately", "assay": "Cytotoxicity against mock-infected human MT4 cells after 5 days by MTT assay", "assay_type": "cell-based", "details": "not given", "summary_of_the_method": "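Mock-infected MT-4 cells (6 × 10⁵ cells/mL) exposed in triplicate to serial fivefold dilutions, added at start from stocks at 10× final concentration. Viability measured by MTT after 5 days, absorbance at 540 and 690 nm, median OD of three wells. CC50 is the concentration lowering OD540 of mock-infected control by 50%.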", "units": {"CC50 at 120 h": "µM"}, "values": [{"smiles": "O=C(CSc1nc(Cc2c(Cl)cccc2Cl)cc(=O)[nH]1)Nc1ccc(Cl)c(Cl)c1", "CC50 at 120 h": 19.6}, {"smiles": "COc1ccc(NC(=O)CSc2nc(Cc3c(Cl)cccc3Cl)cc(=O)[nH]2)cc1", "CC50 at 120 h": 25.5}, {"smiles": "Cc1c(Cc2c(Cl)cccc2Cl)nc(SCC(=O)Nc2ccc(Cl)c(Cl)c2)[nH]c1=O", "CC50 at 120 h": "> 248"}, {"smiles": "Cc1ccc(NC(=O)CSc2nc(Cc3c(Cl)cccc3Cl)cc(=O)[nH]2)cc1", "CC50 at 120 h": "≥ 47.4"}, {"smiles": "Cc1c(Cc2c(Cl)cccc2Cl)nc(SCC(=O)Nc2ccc([N+](=O)[O-])cc2)[nH]c1=O", "CC50 at 120 h": "> 261"}, {"smiles": "O=C(CSc1nc(Cc2c(Cl)cccc2Cl)cc(=O)[nH]1)Nc1ccc([N+](=O)[O-])cc1", "CC50 at 120 h": "> 269"}, {"smiles": "Cc1c(Cc2c(Cl)cccc2Cl)nc(SCC(=O)Nc2ccc(Cl)cc2)[nH]c1=O", "CC50 at 120 h": "> 267"}, {"smiles": "COc1ccc(NC(=O)CSc2nc(Cc3c(Cl)cccc3Cl)c(C)c(=O)[nH]2)cc1", "CC50 at 120 h": 10.8}, {"smiles": "Cc1c(Cc2c(Cl)cccc2Cl)nc(SCC(=O)Nc2ccc(F)c(Cl)c2)[nH]c1=O", "CC50 at 120 h": "> 257"}, {"smiles": "O=C(CSc1nc(Cc2c(Cl)cccc2Cl)cc(=O)[nH]1)Nc1ccc(Cl)cc1", "CC50 at 120 h": 24.8}, {"smiles": "Cc1c(Cc2c(Cl)cccc2Cl)nc(SCC(=O)Nc2ccc(Br)cc2)[nH]c1=O", "CC50 at 120 h": "> 244"}, {"smiles": "O=C(CSc1nc(Cc2c(Cl)cccc2Cl)cc(=O)[nH]1)Nc1ccc(F)c(Cl)c1", "CC50 at 120 h": "> 264"}, {"smiles": "COc1ccc(NC(=O)CSc2nc(Cc3c(Cl)cccc3Cl)cc(=O)[nH]2)cc1OC", "CC50 at 120 h": 166}, {"smiles": "O=C(CSc1nc(Cc2c(Cl)cccc2Cl)cc(=O)[nH]1)Nc1ccc(Br)cc1", "CC50 at 120 h": 22.8}, {"smiles": "O=C(CSc1nc(Cc2c(Cl)cccc2Cl)cc(=O)[nH]1)Nc1ccc(F)c(F)c1", "CC50 at 120 h": "> 274"}, {"smiles": "Cc1c(Cc2c(Cl)cccc2Cl)nc(SCC(=O)Nc2ccc(F)c(F)c2)[nH]c1=O", "CC50 at 120 h": "> 266"}, {"smiles": "COc1ccc(NC(=O)CSc2nc(Cc3c(Cl)cccc3Cl)c(C)c(=O)[nH]2)cc1OC", "CC50 at 120 h": "> 253"}]}, {"test_system": "not listed separately", "assay": "Selectivity index, ratio of CC50 for mock-infected human MT4 cells to EC50 for HIV1 3B infected in human MT4 cells", "assay_type": "toxicity, cell-based", "details": "read-out: Ratio CC50/EC50", "summary_of_the_method": "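Selectivity index calculated as CC50 over EC50, both from 5-day MTT viability readings in MT-4 cells, mock-infected or HIV-1 IIIB-infected, run in parallel triplicate wells.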", "values": [{"smiles": "COc1ccc(NC(=O)CSc2nc(Cc3c(Cl)cccc3Cl)cc(=O)[nH]2)cc1", "selectivity ratio": 28}, {"smiles": "Cc1c(Cc2c(Cl)cccc2Cl)nc(SCC(=O)Nc2ccc(Cl)c(Cl)c2)[nH]c1=O", "selectivity ratio": "≥ 88"}, {"smiles": "Cc1ccc(NC(=O)CSc2nc(Cc3c(Cl)cccc3Cl)cc(=O)[nH]2)cc1", "selectivity ratio": "≥ 54"}, {"smiles": "Cc1c(Cc2c(Cl)cccc2Cl)nc(SCC(=O)Nc2ccc([N+](=O)[O-])cc2)[nH]c1=O", "selectivity ratio": "> 264"}, {"smiles": "O=C(CSc1nc(Cc2c(Cl)cccc2Cl)cc(=O)[nH]1)Nc1ccc([N+](=O)[O-])cc1", "selectivity ratio": "> 130"}, {"smiles": "Cc1c(Cc2c(Cl)cccc2Cl)nc(SCC(=O)Nc2ccc(Cl)cc2)[nH]c1=O", "selectivity ratio": "> 836"}, {"smiles": "COc1ccc(NC(=O)CSc2nc(Cc3c(Cl)cccc3Cl)c(C)c(=O)[nH]2)cc1", "selectivity ratio": 4}, {"smiles": "Cc1c(Cc2c(Cl)cccc2Cl)nc(SCC(=O)Nc2ccc(F)c(Cl)c2)[nH]c1=O", "selectivity ratio": "≥ 1"}, {"smiles": "O=C(CSc1nc(Cc2c(Cl)cccc2Cl)cc(=O)[nH]1)Nc1ccc(Cl)cc1", "selectivity ratio": 23}, {"smiles": "Cc1c(Cc2c(Cl)cccc2Cl)nc(SCC(=O)Nc2ccc(Br)cc2)[nH]c1=O", "selectivity ratio": "> 1330"}, {"smiles": "O=C(CSc1nc(Cc2c(Cl)cccc2Cl)cc(=O)[nH]1)Nc1ccc(F)c(Cl)c1", "selectivity ratio": "< 1"}, {"smiles": "COc1ccc(NC(=O)CSc2nc(Cc3c(Cl)cccc3Cl)cc(=O)[nH]2)cc1OC", "selectivity ratio": 28}, {"smiles": "O=C(CSc1nc(Cc2c(Cl)cccc2Cl)cc(=O)[nH]1)Nc1ccc(Br)cc1", "selectivity ratio": 31}, {"smiles": "O=C(CSc1nc(Cc2c(Cl)cccc2Cl)cc(=O)[nH]1)Nc1ccc(F)c(F)c1", "selectivity ratio": "≥ 1"}, {"smiles": "Cc1c(Cc2c(Cl)cccc2Cl)nc(SCC(=O)Nc2ccc(F)c(F)c2)[nH]c1=O", "selectivity ratio": "> 387"}, {"smiles": "COc1ccc(NC(=O)CSc2nc(Cc3c(Cl)cccc3Cl)c(C)c(=O)[nH]2)cc1OC", "selectivity ratio": "> 175"}]}]}
